Measurements pooled from the literature.
Lines come from different studies, so protocols differ.

| SMILES | host | matrix | route | dose | setting | endpoint | value |
| --- | --- | --- | --- | --- | --- | --- | --- |
| COc1ccc(-c2c(Nc3ccccn3)[nH]c3c(C4=CCCCC4)c(-c4ccccc4)nn3c2=O)cc1 | human | plasma | oral | 400 mg once daily | multiple doses, steady state, patients | AUC(0-t) | 57300 ng·h/mL |
| CC(C)[C@@H](CS(=O)(=O)C(C)C)N1C(=O)[C@@](C)(CC(=O)O)C[C@H](c2cccc(Cl)c2)[C@H]1c1ccc(Cl)cc1 | FVB mouse | brain | oral | 20 mg/kg | – | unbound tissue/plasma ratio | 0.005 |
| COc1ccc2c(c1)CN(C(=O)CCN1CCC(Cc3ccccc3)CC1)CC[S@@+]2[O-] | male human | plasma | intravenous | 0.6 mg/kg | healthy volunteers | AUC(0-t) | 3180 ng·h/mL |
| NCc1cc2c(cc1F)C(=O)N(C1CCC(=O)NC1=O)C2 (centres unmarked) | male cynomolgus monkey | plasma | oral | 0.3 mg/kg | – | Tmax | 2 h |
| O=C(COc1ccc(Cl)cc1)NC12CC(c3nnc([C@H]4C[C@@H](OC(F)(F)F)C4)o3)(C1)C2 | human | plasma | oral | 200 mg | multiple doses, once daily, steady state, healthy volunteers | AUC | 242 µM·h |
| CC(=O)N(C)[C@H]1CCN(C(=O)c2cnc3c(c2)C[C@](C)(c2ccc(F)cc2)N3)C1 | male human | plasma | oral | 15 mg | multiple doses, once daily, steady state | AUC(0-t) | 1.97 µM·h |
| CC(C)n1c(C2CCNCC2)nc2c([N+](=O)[O-])c(Br)c(Br)cc21 | human | plasma | oral | 125 mg | patients | AUC(0-t) | 1760 ng·h/mL |
| COc1ccc(F)cc1C(=O)NCc1ccc(-c2nn([C@@H](C)C(F)(F)F)c(N)c2C(N)=O)cc1 | human | plasma | oral | 200 mg | single dose | AUC(0-inf) | 80800 ng·h/mL |
